From ChEMBL document CHEMBL1122805, “Structure-activity relationships of sparsomycin and its analogues. Octylsparsomycin: the first analogue more active than sparsomycin” (1984)
In brackets after ≈: the same amount, converted by molar mass. Activity calls are given as the source filed them. No cut-off for these calls is given here.

What follows are compounds tested on L1210 (assay: In vitro cytostatic activity and inhibition of leukemia L1210 cells. The dose causing 50% of inhibition of colony formation (ID50) relative to untreated control cells). Conditions: Mus musculus, read-out: ID50 (the source's name).
Assay type: functional
Outline: (§1)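 Mouse leukemia L1210 cells taken from suspension culture; 100 cells plated per dish in soft agar medium (Dulbecco's with 20% horse serum, 2-mercaptoethanol, L-asparagine, DEAE-dextran, 0.3% agar) containing compound at several concentrations. Continuous exposure 8 days, 37 °C, 10% CO2, humidified. Colonies counted; ID50 from dose-effect curves versus untreated controls. Highest dose tested 100 μg/mL.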

Row | SMILES | IC50 [µg/mL]
1 | CCCCCCCCSC[S+]([O-])C[C@H](CO)NC(=O)/C=C/c1c(C)nc(O)nc1O (some centres undefined) | 0.05 (≈ 0.109 µM)
2 | CSC[S@@+]([O-])C[C@H](CO)NC(=O)/C=C/c1c(C)[nH]c(=O)[nH]c1=O | 2.1 (≈ 5.81 µM)
3 | Cc1nc(O)nc(O)c1/C=C/C(=O)N[C@@H](CO)CSC[S+](C)[O-] (some centres undefined) | 66 (≈ 183 µM)
4 | CSCSC[C@H](CO)NC(=O)/C=C/c1c(C)nc(O)nc1O | 4.4 (≈ 12.7 µM)
5 | CSC[S@+]([O-])C[C@H](CO)NC(=O)/C=C/c1c(C)[nH]c(=O)[nH]c1=O | 0.15 (≈ 0.415 µM)

These compounds were tested on L1210 (assay: In vitro cytostatic activity and inhibition of leukemia L1210 cells. The dose causing 50% of inhibition of colony formation (ID50) relative to untreated control cells; NA-Not Active). Conditions: Mus musculus.
Assay type: functional, cell-based
Outline: as §1

Row | SMILES | ID50
6 | CSC[S@+]([O-])C[C@@H](CO)NC(=O)/C=C/c1c(C)nc(O)nc1O | inactive
7 | CSC[S@@+]([O-])C[C@@H](CO)NC(=O)/C=C/c1c(C)[nH]c(=O)[nH]c1=O | inactive
8 | Cc1nc(O)nc(O)c1/C=C/C(=O)N[C@H](CO)CSC[S+](C)[O-] (some centres undefined) | inactive
9 | CSCSC[C@@H](CO)NC(=O)/C=C/c1c(C)nc(O)nc1O | inactive
